The results in this text go back to ChEMBL document CHEMBL4270623, “Identification of novel inhibitors of histone acetyltransferase hMOF through high throughput screening” (Eur J Med Chem, 2018).

The source made the active and inactive calls. The calls are words filed in the database; no cut-off is given here.

Assay [1] addresses T1, Histone acetyltransferase KAT8 (Homo sapiens, UniProt Q9H7Z6).
T1 sequence (Q9H7Z6 whole entry): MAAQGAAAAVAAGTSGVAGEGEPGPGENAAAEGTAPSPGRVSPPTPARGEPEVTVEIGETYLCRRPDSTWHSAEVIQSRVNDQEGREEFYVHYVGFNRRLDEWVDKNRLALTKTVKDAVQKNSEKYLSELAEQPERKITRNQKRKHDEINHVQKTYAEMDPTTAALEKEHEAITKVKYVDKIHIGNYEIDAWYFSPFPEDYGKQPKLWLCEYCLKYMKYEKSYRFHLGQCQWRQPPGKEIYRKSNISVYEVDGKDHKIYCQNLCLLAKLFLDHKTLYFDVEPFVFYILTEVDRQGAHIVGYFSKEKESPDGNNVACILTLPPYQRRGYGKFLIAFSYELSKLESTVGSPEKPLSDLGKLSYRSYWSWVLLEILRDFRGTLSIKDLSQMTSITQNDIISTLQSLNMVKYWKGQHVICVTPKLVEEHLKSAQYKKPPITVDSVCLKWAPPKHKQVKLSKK
The assay can be described thus: Inhibition of human His-tagged MOF preincubated for 10 mins followed by biotin-labeled H4K16 substrate addition measured after 30 mins in presence of acetyl-CoA by alphascreen assay.

The target in assay [2] is T2, Histone acetyltransferase KAT8 (Homo sapiens) (UniProt Q9H7Z6).
T2 sequence (whole entry): T1 sequence (Q9H7Z6 whole entry)
Kind of assay: Inhibition of human His-tagged MOF at 100 uM using histone H4 substrate by radioactive acetylation assay relative to control. The method, boiled down: (§1)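 His6-tagged hMOF catalytic domain (173-458) from E. coli, preincubated with compound for 15 min at room temperature in modified Tris buffer pH 7.5, then given biotinylated H4-derived peptide and [3H]acetyl-CoA. Reaction ran 240 min at room temperature, was captured on a streptavidin Flashplate, washed and scintillation-counted. Percent inhibition computed; IC50 from a nonlinear dose-response fit.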

Assay [3] addresses T2, Histone acetyltransferase KAT8 (Homo sapiens). Kind of assay: Inhibition of human His-tagged MOF at 50 uM using histone H4 substrate by radioactive acetylation assay relative to control. The method, boiled down: as §1
Assay [4] has as its target T1, Histone acetyltransferase KAT8. The assay can be described thus: Inhibition of human His-tagged MOF using histone H4 substrate by radioactive acetylation assay. The method, boiled down:
as §1

For assay [5], the target named is T2, Histone acetyltransferase KAT8 (Homo sapiens). The assay can be described thus: Inhibition of MOF in human HCT116 cells assessed as decrease in H4K16 acetylation level after 24 hrs by Western blot analysis. It counts as cell-based. The method, boiled down: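 HCT116 cells treated for 24 h. Lysates run on 4–16% SDS-PAGE, transferred to nitrocellulose, blocked in 5% milk/PBST, primary antibody overnight at 4 °C, HRP donkey anti-rabbit secondary at 1:10000 for 1 h; H4K16 acetylation level read.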
On the technique in general: In western blotting, separated proteins are transferred to a membrane and probed.

For assay [6], the target named is Histone acetyltransferase KAT2A (Homo sapiens, UniProt Q92830). The assay can be described thus: Inhibition of recombinant human GST-tagged Gcn5 using H3 as substrate in presence of [3H]-acetyl-CoA by phosphor image analysis.
Sequence of Histone acetyltransferase KAT2A (Q92830 whole entry): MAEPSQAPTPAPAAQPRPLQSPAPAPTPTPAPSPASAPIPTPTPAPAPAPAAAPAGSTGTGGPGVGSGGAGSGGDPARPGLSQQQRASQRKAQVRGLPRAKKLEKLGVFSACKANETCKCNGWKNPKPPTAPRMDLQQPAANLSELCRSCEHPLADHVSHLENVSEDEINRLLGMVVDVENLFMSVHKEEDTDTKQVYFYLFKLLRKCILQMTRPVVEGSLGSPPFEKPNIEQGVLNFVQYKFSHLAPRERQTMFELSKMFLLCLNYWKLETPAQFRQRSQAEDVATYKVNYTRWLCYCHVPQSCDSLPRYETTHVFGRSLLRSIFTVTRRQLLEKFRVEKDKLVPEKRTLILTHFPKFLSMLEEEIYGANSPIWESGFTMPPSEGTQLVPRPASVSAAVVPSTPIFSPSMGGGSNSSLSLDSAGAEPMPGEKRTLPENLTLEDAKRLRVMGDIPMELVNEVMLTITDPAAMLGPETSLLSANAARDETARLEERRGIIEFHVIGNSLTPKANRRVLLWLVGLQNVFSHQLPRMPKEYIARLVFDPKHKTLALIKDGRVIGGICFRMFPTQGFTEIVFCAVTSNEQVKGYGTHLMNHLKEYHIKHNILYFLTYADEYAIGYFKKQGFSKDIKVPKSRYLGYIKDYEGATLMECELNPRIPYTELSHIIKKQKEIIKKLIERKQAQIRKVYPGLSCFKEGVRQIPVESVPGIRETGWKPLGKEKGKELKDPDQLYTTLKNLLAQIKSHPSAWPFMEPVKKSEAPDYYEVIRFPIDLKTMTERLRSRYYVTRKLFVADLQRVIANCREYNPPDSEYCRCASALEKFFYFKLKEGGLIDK
In assay [7] the target is T1, Histone acetyltransferase KAT8. Kind of assay: (§2) Binding affinity to human His-tagged MOF by SPR analysis. In outline:
(§3)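 hMOF catalytic domain (173-458), N-terminal His6, expressed in E. coli BL21(DE3), amine-coupled to a CM5 chip in 10 mM sodium acetate pH 4.0; SPR at 25 °C in HBS (20 mM HEPES pH 7.4, 200 mM NaCl, 0.5% DMSO). Analyte 5–100 μM injected 120 s at 30 μL/min, then 300 s dissociation; Kd from a steady-state fit.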
For orientation: Surface plasmon resonance follows binding to a sensor surface in real time, without labels.

Assay [8] concerns the target T2, Histone acetyltransferase KAT8 (Homo sapiens). The description is as §2. In outline:
as §3

The subject of assay [9] is HCT-116. Kind of assay: Inhibition of colony formation in human HCT116 cells after 14 days by crystal violet staining based assay. Format: functional, cell-based.
The species entered for assay [10] is Homo sapiens. Kind of assay: Selectivity ratio of IC50 for DNMT1 (unknown origin) to IC50 for human His-tagged MOF by alphascreen assay. On the technique in general: Alpha assays give light when donor and acceptor beads are brought close together.
Assay [11] deals with T2, Histone acetyltransferase KAT8 (Homo sapiens). The assay can be described thus: Inhibition of human His-tagged MOF using constant concentration histone H4 substrate and varying levels of acetyl-CoA by radioactive acetylation assay.
Another assay concerns the target Histone deacetylase 1 (Homo sapiens, UniProt Q13547). The assay can be described thus: Inhibition of HDAC1 (unknown origin).
The species named for assay [12] is Homo sapiens. The assay can be described thus: Selectivity ratio of IC50 for HDAC1 (unknown origin) to IC50 for human His-tagged MOF by alphascreen assay.
The species entered for assay [13] is Homo sapiens. The assay can be described thus: Selectivity ratio of IC50 for PRMT1 (unknown origin) to IC50 for human His-tagged MOF by alphascreen assay.
Assay [14] addresses Protein arginine N-methyltransferase 1 (Homo sapiens, UniProt Q99873). Kind of assay: Inhibition of PRMT1 (unknown origin).
The target of assay [15] is T2, Histone acetyltransferase KAT8 (Homo sapiens). The assay can be described thus: Inhibition of human His-tagged MOF using constant concentration acetyl-CoA and varying levels of histone H4 substrate by radioactive acetylation assay.
Assay [16] has the same target. The assay can be described thus: Inhibition of MOF in human HCT116 cells assessed as decrease in UCP2 mRNA level after 3 days by quantitative real-time PCR analysis.
Assay [17] shares this target. Kind of assay: Inhibition of MOF in human HCT116 cells assessed as decrease in SKP2 mRNA level after 3 days by quantitative real-time PCR analysis.
Assay [18] has as its system HCT-116. The assay can be described thus: Upregulation of IFI16 mRNA level in human HCT116 cells at 50 to 100 uM after 3 days by quantitative real-time PCR analysis.
For assay [19], the target named is DNA (cytosine-5)-methyltransferase 1 (Homo sapiens, UniProt P26358). Kind of assay: Inhibition of DNMT1 (unknown origin).
Sequence of DNA (cytosine-5)-methyltransferase 1 (P26358 whole entry): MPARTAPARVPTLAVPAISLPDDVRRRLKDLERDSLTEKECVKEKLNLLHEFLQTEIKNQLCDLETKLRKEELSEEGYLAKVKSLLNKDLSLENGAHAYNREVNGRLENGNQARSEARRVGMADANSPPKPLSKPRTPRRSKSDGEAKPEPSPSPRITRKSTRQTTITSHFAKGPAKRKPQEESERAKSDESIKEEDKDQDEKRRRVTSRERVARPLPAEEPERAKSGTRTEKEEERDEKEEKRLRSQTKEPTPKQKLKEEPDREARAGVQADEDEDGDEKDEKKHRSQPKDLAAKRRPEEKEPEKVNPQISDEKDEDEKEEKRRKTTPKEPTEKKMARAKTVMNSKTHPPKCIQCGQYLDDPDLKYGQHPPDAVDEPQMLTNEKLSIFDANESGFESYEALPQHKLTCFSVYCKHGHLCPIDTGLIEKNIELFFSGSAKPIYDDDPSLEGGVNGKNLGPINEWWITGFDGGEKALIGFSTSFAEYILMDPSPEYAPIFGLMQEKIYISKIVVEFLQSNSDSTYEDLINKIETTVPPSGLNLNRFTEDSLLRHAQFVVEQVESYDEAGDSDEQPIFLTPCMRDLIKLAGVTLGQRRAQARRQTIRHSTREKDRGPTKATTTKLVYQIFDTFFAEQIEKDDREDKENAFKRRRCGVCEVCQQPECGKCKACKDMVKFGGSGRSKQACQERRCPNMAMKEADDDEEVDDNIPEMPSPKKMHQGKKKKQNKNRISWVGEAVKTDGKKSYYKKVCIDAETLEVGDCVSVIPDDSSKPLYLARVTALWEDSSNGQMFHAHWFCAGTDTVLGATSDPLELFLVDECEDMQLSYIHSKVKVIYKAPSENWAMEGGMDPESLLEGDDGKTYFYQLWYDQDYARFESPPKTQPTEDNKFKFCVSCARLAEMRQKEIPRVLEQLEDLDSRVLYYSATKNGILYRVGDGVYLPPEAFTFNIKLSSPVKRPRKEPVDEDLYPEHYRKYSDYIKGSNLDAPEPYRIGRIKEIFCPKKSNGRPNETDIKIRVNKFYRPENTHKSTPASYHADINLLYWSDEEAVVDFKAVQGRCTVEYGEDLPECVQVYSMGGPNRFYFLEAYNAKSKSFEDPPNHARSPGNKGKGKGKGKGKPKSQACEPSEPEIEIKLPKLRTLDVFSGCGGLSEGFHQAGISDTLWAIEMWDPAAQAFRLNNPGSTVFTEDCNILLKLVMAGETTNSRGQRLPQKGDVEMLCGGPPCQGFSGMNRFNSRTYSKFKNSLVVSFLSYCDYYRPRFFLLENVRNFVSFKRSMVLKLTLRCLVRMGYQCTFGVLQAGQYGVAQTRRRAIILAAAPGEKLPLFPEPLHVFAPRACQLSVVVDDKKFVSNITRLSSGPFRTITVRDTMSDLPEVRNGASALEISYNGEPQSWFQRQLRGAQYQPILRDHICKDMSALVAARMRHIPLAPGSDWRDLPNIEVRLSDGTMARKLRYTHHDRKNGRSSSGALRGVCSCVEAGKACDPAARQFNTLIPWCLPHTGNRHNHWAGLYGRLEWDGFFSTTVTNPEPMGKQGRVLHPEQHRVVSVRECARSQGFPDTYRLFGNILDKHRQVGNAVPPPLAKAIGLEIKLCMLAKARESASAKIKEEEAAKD
The subject of assay [20] is HCT-116. The assay can be described thus: Inhibition of colony formation in human HCT116 cells at 100 uM after 14 days by crystal violet staining based assay. Format: functional, cell-based.

Sequence of Histone deacetylase 1 (Q13547 whole entry): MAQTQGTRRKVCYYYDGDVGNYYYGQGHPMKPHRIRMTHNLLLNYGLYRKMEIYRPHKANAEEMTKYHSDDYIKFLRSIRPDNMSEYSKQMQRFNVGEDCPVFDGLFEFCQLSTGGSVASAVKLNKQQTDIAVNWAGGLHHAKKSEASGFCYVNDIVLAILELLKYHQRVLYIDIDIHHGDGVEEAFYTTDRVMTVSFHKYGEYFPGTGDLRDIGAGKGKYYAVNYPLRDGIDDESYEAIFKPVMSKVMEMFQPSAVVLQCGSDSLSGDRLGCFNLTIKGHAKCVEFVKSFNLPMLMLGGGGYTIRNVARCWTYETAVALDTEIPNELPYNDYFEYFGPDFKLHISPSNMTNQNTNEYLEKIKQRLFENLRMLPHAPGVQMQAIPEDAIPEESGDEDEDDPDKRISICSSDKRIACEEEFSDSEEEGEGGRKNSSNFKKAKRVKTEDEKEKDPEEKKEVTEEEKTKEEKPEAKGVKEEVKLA
Sequence of Protein arginine N-methyltransferase 1 (Q99873 whole entry): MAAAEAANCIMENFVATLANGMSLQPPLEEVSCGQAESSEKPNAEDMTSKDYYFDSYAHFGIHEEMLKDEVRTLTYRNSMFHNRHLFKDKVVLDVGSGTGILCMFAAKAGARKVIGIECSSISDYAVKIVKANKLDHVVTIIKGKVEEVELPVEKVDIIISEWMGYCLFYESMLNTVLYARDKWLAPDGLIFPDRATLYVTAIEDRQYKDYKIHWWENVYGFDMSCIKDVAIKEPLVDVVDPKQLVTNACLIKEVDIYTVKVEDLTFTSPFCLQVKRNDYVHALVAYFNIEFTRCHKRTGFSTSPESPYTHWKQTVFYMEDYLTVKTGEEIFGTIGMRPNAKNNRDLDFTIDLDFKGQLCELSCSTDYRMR

By IC50 is commonly meant the concentration that gives 50% inhibition. On to `CCN(CC)S(=O)(=O)c1ccc(/C=C/c2nc3ccc(F)cc3s2)cc1`, for which the IC50 in assay [1] lay in the range of 6.6 to 40 µM.
For orientation: inhibition means the change of the read-out against control, counted positive when it falls. As to `O=S(=O)(Nc1ccccc1)c1ccc(/C=C/c2nc3ccccc3s2)cc1`, the inhibition in assay [2] is 25%; in assay [3], 13%.
With `O=S(=O)(NCc1ccccc1)c1ccc(/C=C/c2nc3ccccc3s2)cc1`, the inhibition turned out to be 11% in assay [2] and 1% in assay [3].
As to `CCN(CC)S(=O)(=O)c1ccc(/C=C/c2nc3cc(Cl)ccc3s2)cc1`, the inhibition in assay [2] is 89%; in assay [3], 64%. The IC50 in assay [4] is 30 µM.
On to `CC1CCc2c(sc3nnn(CC(=O)Nc4cccc5ccccc45)c(=O)c23)C1` (configuration not stated), for which, in assay [1], the IC50 was determined as 25 µM.
As to `Oc1cc(O)c2sc3nc(-c4cccs4)cc(-c4cccs4)c3c2n1`, the IC50 in assay [1] was 23 µM.
Take `CCN(CC)S(=O)(=O)c1ccc(/C=C/c2nc3ccccc3s2)cc1Cl`: the results for the inhibition in assay [2] and in [3] were 12% and 7%, respectively.
Regarding `Cc1ccc(CNS(=O)(=O)c2ccc(/C=C/c3nc4ccccc4s3)cc2)cc1`, the figures for the inhibition in assay [2] and in assay [3] were 33% and 17%, respectively.
For the molecule `CCN(CC)S(=O)(=O)c1ccc(/C=C/c2nc3cc(C)ccc3s2)cc1`, the inhibition in [2] was determined as 14%; in assay [3], 0%.
On the same counts, the results for `CCN(CC)S(=O)(=O)c1ccc(/C=C/c2nc3ccccc3s2)cc1F` are 18% and 16%.
For the molecule `CCN(CC)S(=O)(=O)c1ccc(/C=C/c2nc3cc(Br)ccc3s2)cc1`, the inhibition is 82% in assay [2] and 57% in [3]. Moreover, the IC50 in [4] stood at 30 µM.
Turning to `O=C(Cc1cccc2ccccc12)Nc1ccc2nc(SCC(=O)N3CCCC3)sc2c1`, in assay [1], the IC50 stood at 14 µM.
With `O=C(CCCCCCC(=O)Nc1ccccc1)NO`, the inhibition result in assay [5] is “Dose-dependent effect”.
With `N#Cc1c(-c2ccccc2)cc(-c2cccs2)nc1SCC(=O)NCC(=O)O`, the IC50 in assay [1] was 74 µM.
`Cc1ccc(-c2cc(C(=O)O)c3cc4c(C(=O)O)cc(-c5ccc(C)o5)nc4cc3n2)o1`: in [1], the IC50 was 17 µM.
For the molecule `CCN(CC)S(=O)(=O)c1ccc(/C=C/c2nc3ccc(Br)cc3s2)cc1`, the values for the inhibition in assay [2] and in [3] were 21% and 5%, respectively.
For the molecule `CCN(CC)S(=O)(=O)c1ccc(/C=C/c2nc3ccccc3s2)cc1C`, the figures for the inhibition in [2] and in assay [3] were 30% and 28%, respectively.
`C=C1C(=O)O[C@H](CCC)[C@H]1C(=O)O`: the IC50 in [6] was 100 µM.
As to `CCc1nnc(NC(=O)CCSCCC(=O)Nc2nnc(CC)s2)s1`, the IC50 in assay [1] was 18 µM.
As for `CCN(CC)S(=O)(=O)c1ccc(/C=C/c2nc3cc(OC)ccc3s2)cc1`, the inhibition is 13% in [2] and 14% in assay [3].
`COc1ccc(CNS(=O)(=O)c2ccc(/C=C/c3nc4ccccc4s3)cc2)cc1`: the inhibition worked out at 28% in [2] and 0% in assay [3].
Broadly, the Kd is the equilibrium constant for the complex coming apart. The low end stands for a tighter complex, the high end for a looser complex. In assay [7], `CCN(CC)S(=O)(=O)c1ccc(/C=C/c2nc3cc(F)ccc3s2)cc1` showed a Kd of 19 µM. The Activity result in assay [8] was “Dose-dependent effect”. For the same molecule, the inhibition in assay [2] came out at 84%; in assay [3], 53%. Moreover, in assay [4], the IC50 came out at 40 µM.
For `CCN(CC)S(=O)(=O)c1ccc(/C=C/c2nc3ccccc3s2)cc1`, the inhibition entry in the assay on HCT-116 [9] was “Dose-dependent effect”; in [2], 100%; in [3], 93%; in assay [16], “Dose-dependent effect”; in assay [17], “Dose-dependent effect”; in assay [5], “Dose-dependent effect”. Further, the Ratio IC50 in the assay listed under Homo sapiens [10], in the assay filed under Homo sapiens [12] and in the assay listed under Homo sapiens [13] was > 11 each time. For the same molecule, the inhibition entry in assay [11] was “Active”. The IC50 on Histone deacetylase 1 was > 100 µM; in [14] it was > 100 µM; in assay [4], 6 µM; in assay [19], > 100 µM. In addition, the inhibition result in assay [15] was “inactive”. Moreover, the result with HCT-116 [18] was Active.
`Cc1ccc(C2C(C(=O)c3cc4ccccc4o3)=C(O)C(=O)N2Cc2ccco2)cc1` (configuration not stated): in assay [1], the IC50 stood at 29 µM.
In the case of `CN(C)S(=O)(=O)c1ccc(/C=C/c2nc3ccccc3s2)cc1`, the inhibition in assay [2] turned out to be 14%; in assay [3], 9%.
As to `CCCCCCCc1ccc(CCc2cccc(O)c2C(=O)O)cc1`, the inhibition in [2] and in assay [3] was 100% each time. Also, in the assay with HCT-116 [20], the inhibition entry was “Active”. The IC50 in assay [1] is 27 µM; in assay [4], 15 µM.
Take `CCN(CC)S(=O)(=O)c1ccc(/C=C/c2nc3cc(C)c(C)cc3s2)cc1`: the inhibition turned out to be 96% in assay [2] and 95% in assay [3]. In addition, the IC50 in assay [4] was 7.7 µM.
